An excerpt weighted towards active compounds, which were near 3% of everything screened.
NPY-Y2 PAM-ag: human NPY-Y2 potentiation or agonism, primary screen; P49146; cells expressing NPY-Y2, potentiator/agonist read-out; activation, % at 3.6 µM; hit rate 0.45% among 220,000; in the data active means activation above about 27%;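 further: cells stimulated with NPY near EC25 plus isoproterenol at EC100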
NPY-Y1 antag: NPY-Y1 (human) receptor antagonism | AID 1040 | inhibition, % at 3.6 µM | HEK293-CNG Y1 cells, membrane potential fluorescence; NPY at EC95, then isoproterenol | hit rate 1% among 200,000;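 active means inhibition above the campaign mean inhibition of all tested compounds plus 3 SD, cut at about 20% in these data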
Target sequence (P25929 whole entry, looked up): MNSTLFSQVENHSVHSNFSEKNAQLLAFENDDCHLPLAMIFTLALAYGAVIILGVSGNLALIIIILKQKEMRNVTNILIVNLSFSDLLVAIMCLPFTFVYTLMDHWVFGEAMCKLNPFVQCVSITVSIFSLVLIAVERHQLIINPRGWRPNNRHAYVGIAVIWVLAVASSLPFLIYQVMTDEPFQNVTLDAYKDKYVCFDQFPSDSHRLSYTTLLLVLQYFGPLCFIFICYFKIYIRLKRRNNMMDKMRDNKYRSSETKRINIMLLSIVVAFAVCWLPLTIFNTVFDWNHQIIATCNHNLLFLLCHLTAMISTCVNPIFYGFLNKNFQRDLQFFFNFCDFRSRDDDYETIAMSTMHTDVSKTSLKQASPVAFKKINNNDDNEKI
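System: HEK293 cells with Y1 receptor plus CNG channel / Probe or stimulus: NPY 25 nM then isoproterenol 1 µM plus Ro 20-1724 25 µM / Compound: one concentration, 3.6 µM, in 0.4% DMSO / Schedule: compound incubation 1 h at room temperature, readout 45 min post-stimulation / Measured by: membrane potential fluorescence / Read-out: % inhibition of NPY effect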
NPY-Y2 antag: NPY-Y2 (human) receptor antagonism; NPY-Y2 expressing cells, antagonist mode; inhibition, % at 2.7 µM; hit rate 0.99% among 140,000; in the data active means inhibition above about 17%
NPY-Y1 PAM-ag: potentiates or activates human NPY-Y1 receptor | P25929 | NPY-Y1 expressing cells, potentiator/agonist activation | activation, % at 3.6 µM | hit rate 0.37% among 220,000 | AID 1304; in the data active means activation above about 33%, passing the limit was not always enough;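 further: cells stimulated with NPY at EC10 then isoproterenol at EC100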
Wee1 stabilizer: blocks degradation of human Wee1 kinase; HeLa Luc-Wee1K328M stability, luciferase luminescence; 100% = proteasome inhibitor MG132 effect; reporter increase, % at 5 µM; hit rate 1.2% among 220,000;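 active means activation above the mean of all tested compounds plus 3 SD, set per screening run, cut at about 8.8% in these data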;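 further: cells exposed to compound for 20 h before luminescence read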
Hsp70 activator: Hsp70 transcriptional activation, primary screen; HeLa Hsp70 promoter luciferase reporter, luminescence; scaled: vehicle 0, proteasome-inhibitor control 100%; activation, % at 10 µM; hit rate 0.04% among 200,000; AID 1203;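 active means activation above the mean across all tested compounds plus 3 SD, cutoff set per campaign, cut at about 5.5% in these data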
Numbers stand for hits; 0 = inactive; - = no result shown.

SMILES	NPY-Y2 PAM-ag	NPY-Y1 antag	NPY-Y2 antag	NPY-Y1 PAM-ag	Wee1 stabilizer	Hsp70 activator
Cc1cc(C)nc(NS(=O)(=O)c2ccc(N/C=C/C(=O)c3ccc(Cl)c(Cl)c3)cc2)n1	0	0	0	0	0	0
O=C1OC(N2CCN(C(=O)c3ccco3)CC2)c2ccccc21 (stereo not given)	0	0	0	0	0	0
CCOC(=O)C1(P(=O)(c2ccc(Cl)cc2)c2ccc(Cl)cc2)CCC1	0	28	27	0	0	0
COc1cc(SC)ccc1C(=O)NCCOc1ccc(F)cc1	0	0	0	0	10	0
Nc1nc(SCC(=O)Nc2ccc(Cl)c(S(=O)(=O)N3CCOCC3)c2)n[nH]1	0	-	-	0	0	-
CC(=O)c1ccc(N2C(=O)C3C(C2=O)C(C(=O)c2ccc(Cl)cc2)N2CCCC32)cc1 (stereo not given)	0	0	0	0	11	0
O=C(CSc1nc2c(sc3ccccc32)c(=O)n1CCCN1CCCC1)NCc1ccccc1	0	0	-	0	0	0
O=c1cc(NCCc2ccccc2)c2ccccc2o1	0	0	-	0	9.0	0
OC1(c2ccc(F)cc2)CN(c2ccccc2)C2=[N+]1CCS2 (stereo not given)	92.5	0	0	108.2	0	0
Nc1nc(Cl)nc2c1ncn2[C@@H]1O[C@H](CO)[C@@H](O)[C@H]1O	0	85.1	101.8	0	0	0
COC(=O)CN1C(=S)N(Cc2ccccc2)C(=O)C1CC(=O)Nc1ccc(Br)cc1 (stereo not given)	35	0	0	44	0	0
COc1ccc(NC(=O)Nc2ccccc2F)c([N+](=O)[O-])c1	0	0	-	0	0	0
O=C(/C=C/c1ccc([N+](=O)[O-])cc1)Nc1ncc([N+](=O)[O-])s1	0	0	-	0	22	0
COCCNC(=O)CCCn1c(=O)c2cc(OC)c(OC)cc2n(CC(=O)Nc2ccccc2OC)c1=O	0	21.3	-	0	0	0
Cc1c(Cl)cccc1NC(=O)Cn1cc(C(F)(F)F)cc(Cl)c1=O	0	0	-	0	0	0
Cc1cccc2nc(-c3ccco3)c(Nc3ccccc3)n12	34	0	-	47	0	0
CCNC(=O)COc1cccc(C(=O)NCc2ccccc2)c1	0	0	0	0	0	0
COc1ccc(C)cc1N(CC(=O)Nc1ccc2c(c1)OCCO2)S(C)(=O)=O	0	0	-	0	0	0
S=C(Nc1ccc(Cl)cc1)NN1CCOCC1	0	0	0	0	0	0
CCCC(c1nnnn1C(C)(C)C)N1CCN(c2ccccc2)CC1 (stereo not given)	0	21	-	0	0	0
O=C(NCc1n[nH]c(=S)n1-c1cccc(Cl)c1)c1ccc(S(=O)(=O)N2CCCC2)cc1	0	0	0	0	11	0
CCOC(=O)N1CCN(C2OC(=O)c3ccccc32)CC1 (stereo not given)	0	0	0	0	9.7	0
CCOc1ccc2nc(NC(=O)CS(=O)(=O)c3ccccc3)sc2c1	0	0	0	0	0	0
Cc1nc2ccccc2n1CC(=O)NC(C)C1CC2CCC1C2 (stereo not given)	0	0	-	0	0	0
C/C(NC(=O)c1cccs1)=C1\C(=O)C[C@@H]2[C@H]1C2(C)C	0	22	0	0	0	0
SMILES	NPY-Y2 PAM-ag	NPY-Y1 antag	NPY-Y2 antag	NPY-Y1 PAM-ag	Wee1 stabilizer	Hsp70 activator
Cc1ccccc1COC(=O)c1nn(-c2ccccc2)nc1N	0	0	-	0	0	0
COc1ccc(S(=O)(=O)N2CC3CCCN3c3ccc(C(F)(F)F)cc32)cc1 (stereo not given)	0	0	0	0	0	0
CC1CCN(S(=O)(=O)N2CCC(C(=O)NCc3cccs3)CC2)CC1	0	0	0	0	0	0
CN1CCN(c2ccc(C(=O)c3ccc(F)cc3)cc2)CC1	0	0	0	0	9.0	0
Cc1ccc(-c2nc(=S)c3c(n2Cc2ccco2)CCCC3)cc1	0	21	0	0	0	0
COc1cccc(CN(C)CC(=O)Nc2cc3oc4ccccc4c3cc2OC)c1	0	0	0	0	9.9	0
Cc1cc(Oc2ccc(Br)cc2)nc(SCC(=O)c2ccccc2)n1	0	52.2	38.8	0	0	0
CCOC(=O)Nc1ccc2c(c1)Sc1ccccc1N2C(=O)CCN1CCOCC1	0	0	0	0	0	0
CCN(CC)c1ccc(/C=N/NC(=O)c2ccc([N+](=O)[O-])cc2)cc1	0	0	-	0	0	0
CCc1cccc(CC)c1NC(=O)COC(=O)CCc1cc(OC)c(OC)c(OC)c1	0	0	0	0	0	0
COc1ccc(NC(=O)C/C(C)=N/NC(=O)C(=O)NC(C)C)c(OC)c1	0	0	-	0	9.7	0
CN(CCC#N)C(=O)COC(=O)c1c2c(nc3ccccc13)/C(=C/c1ccco1)CC2	0	0	0	0	10	0
C=CCNC(=O)N[C@@H](Cc1ccccc1)C(=O)OC	0	-	-	0	0	-
COC(=O)C1=C(C)N(c2ccc(OC)c(OC)c2)C(=O)/C1=C\c1ccco1	0	0	-	0	8.9	0
C#CCOCCOCCOCCNc1nc(N2CCN(C(=O)C([C@@H](C)CC)n3cc(C(N)Cc4ccc(O)cc4)nn3)CC2)nc(N2CCN(C(=O)[C@H](CCC(=O)O)n3cc(C(N)CC(C)C)nn3)CC2)n1 (stereo not given in full)	0	0	-	0	0	0
Oc1ccc(Cl)cc1C1=NNC(c2cccs2)C1 (stereo not given)	0	-	-	0	0	-
CNC(=O)COC(=O)c1ccc(Cl)c(S(=O)(=O)N2CCCC2)c1	0	0	-	0	10.1	0
N#C/C=C(/N)N1CCN(c2ccc(Cl)c(Cl)c2)CC1	0	0	0	0	0	0
O=C(/C=C/c1ccc([N+](=O)[O-])cc1)NCc1ccccn1	0	0	0	0	0	0
CCCCn1c(=N)n(CC(O)c2ccccc2)c2ccccc21 (stereo not given)	0	-	-	0	0	-
Cc1cccc(-c2nc(=S)c3c(n2Cc2ccco2)CCCC3)c1	0	25	22	0	0	0
CC(C)c1ccc(NC(=S)NN2CCOCC2)cc1	89	0	0	88	0	0
N/C(=N\OC(=O)c1ccccc1Cl)c1ccccn1	0	0	0	0	0	0
CC1(C)CC(N2CCN(c3ccccc3)CC2)=CC(=[N+]2CCCC2)C1	0	0	0	0	0	0
COc1ccc(S(=O)(=O)N2CCCC2c2cccs2)cc1 (stereo not given)	0	-	-	0	0	-
SMILES	NPY-Y2 PAM-ag	NPY-Y1 antag	NPY-Y2 antag	NPY-Y1 PAM-ag	Wee1 stabilizer	Hsp70 activator
CCOC(=O)c1nnn(-c2nonc2N)c1CSc1ccccc1	0	0	0	0	0	0
O=C(Cn1cc(C(=O)c2cccs2)c2ccccc21)NC1CCCCC1	0	0	0	0	0	0
CCc1ccc(NC(=O)CCc2nc3ccccc3[nH]2)cc1	0	0	-	0	9.5	0
NC(=O)c1ccc(NC(=O)Cn2c(=O)n(-c3ccccc3)c(=O)c3oc4ccccc4c32)cc1	0	0	-	0	9.9	0
COc1ccc(Cn2nnnc2C(c2ccccc2Cl)N2CCN(C3CCCC3)CC2)cc1 (stereo not given)	0	28	20	0	0	0
COc1cc(/C=N/Nc2cc(C)nc(NS(=O)(=O)c3ccccc3)n2)ccc1O	0	-	-	0	10	-
